# Activity calls are given as the source filed them. No cut-off for these calls is given here.
# Tests used:
# Escherichia coli [1] = test: Growth inhibition of ciprofloxacin-susceptible Escherichia coli DH5[alpha] incubated for 18 hrs by broth microdilution method; assay type: organism-based; settings: in vivo
# In short: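 MIC determination against E. coli DH5α, either lacking β-lactamase or expressing the ESBL TEM-116. The MIC is the minimal concentration that inhibits bacterial growth.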
# Escherichia coli [2] = test: Growth inhibition of Escherichia coli DH5[alpha] expressing ESBL TEM-116 incubated for 18 hrs by broth microdilution method; assay type: functional
# Escherichia coli [3] = test: Growth inhibition of ciprofloxacin-susceptible Escherichia coli CFT073 harboring pSU18 incubated for 18 hrs by broth microdilution method; assay type: organism-based; settings: in vivo
# In short: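 MIC determination in E. coli CFT073, either wild type or carrying pSU18 (empty pEMP, or encoding CTX-M, NDM-1 or KPC). Dose–response growth curves were run, and each point is the mean ± SEM of n = 3. The MIC is the minimal concentration that inhibits bacterial growth.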
# [4] = Prodrug activation in Escherichia coli CFT073 harboring CTX-M-1 assessed as bacterial CTX-M-1-mediated compound hydrolysis incubated for 1 hr by 1H-NMR analysis; settings: bacteria
# In short: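 Whole-cell hydrolysis used E. coli CFT073 carrying pSU18 encoding CTX-M-1. The read-out was percentage of compound hydrolysed after 60 min.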
# [5] = Selectivity ratio of MIC for ciprofloxacin-susceptible Escherichia coli CFT073 harboring pSU18 to MIC for ciprofloxacin-susceptible Escherichia coli DH5[alpha]; assay type: ADME
# Escherichia coli [6] = test: Growth inhibition of Escherichia coli CFT073 harboring pSU18 and CTX-M-1 incubated for 18 hrs by broth microdilution method; settings: CFT073, 18 h
# [7] = Prodrug activation in Escherichia coli DH5[alpha] expressing TEM-116 assessed as bacterial TEM-116 mediated compound hydrolysis at 50 uM incubated for 60 mins by 1H-NMR spectra analysis; settings: bacteria
# [8] = Prodrug activation in Escherichia coli DH5[alpha] expressing beta-lactamase CTX-M-1 assessed as bacterial CTX-M-1-mediated compound hydrolysis at 100 uM incubated for 60 mins by 1H-NMR spectra analysis; settings: bacteria
# [9] = Drug metabolism in CTX-M-1-deficient Escherichia coli DH5[alpha] assessed as compound hydrolysis at 100 uM incubated for 60 mins by 1H-NMR spectra analysis; assay type: ADME; settings: CTX-M-1-deficient Escherichia coli DH5alpha cells, read-out: Drug metabolism
# Enterococcus faecalis [10] = test: Effect on growth of Enterococcus faecalis ATCC 29212 incubated for 18 hrs by broth microdilution method; assay type: organism-based; settings: in vivo
# Enterococcus faecalis [11] = test: Effect on growth of Enterococcus faecalis GW01 incubated for 18 hrs by broth microdilution method; assay type: organism-based; settings: in vivo
# [12] = biological target: DNA gyrase (Escherichia coli) (UniProt P0AES6+P0AES4); settings: 1 uM
# [13] = Drug metabolism in TEM-116-deficient Escherichia coli DH5[alpha] assessed as compound hydrolysis at 100 uM incubated for 90 mins by 1H-NMR spectra analysis; assay type: ADME; settings: TEM-116-deficient Escherichia coli DH5alpha cells, read-out: Drug degradation
# [14] = Prodrug activation in Escherichia coli DH5[alpha] expressing TEM-116 assessed as bacterial TEM-116 mediated compound hydrolysis at 100 uM incubated for 90 mins by 1H-NMR spectra analysis; settings: bacteria, 1.5 h
SMILES,MIC (Escherichia coli [1]) [µM],MIC (Escherichia coli [2]) [µM],MIC (Escherichia coli [3]),Drug metabolism [4] [%],Selectivity ratio [5],MIC (Escherichia coli [6]) [µM],Drug metabolism [7] [%],Drug metabolism [8] [%],"metabolised at 1 h, 100 µM [9] [%]",Activity (Enterococcus faecalis [10]),Activity (Enterococcus faecalis [11]),inhibition [12],"metabolised at 1.5 h, 100 µM [13] [%]",Drug metabolism [14] [%]
CC(=O)OCC1=C(C(=O)O)N2C(=O)[C@@H](NC(=O)Cc3ccccc3)[C@H]2SC1 [CEFALORAM],50,100,50 µM,17,<= 2,> 400,,,,,,,,
CC(=O)OCC1=C(C(=O)O)N2C(=O)[C@@H](NC(=O)Cc3ccc(F)cc3)[C@H]2SC1,100,200,100 µM,18,<= 2,> 400,,,,,,,,
CC(=O)OCC1=C(C(=O)O)N2C(=O)[C@@H](NC(=O)Cc3cccc(C)c3)[C@H]2SC1,200,400,200 µM,16,<= 2,> 400,,,,,,,,
CCCCCC(=O)N[C@@H]1C(=O)N2C(C(=O)O)=C(COC(C)=O)CS[C@H]12,200,> 800,100 µM,7,<= 2,> 400,,,,,,,,
CC(=O)OCC1=C(C(=O)O)N2C(=O)[C@@H](NC(=O)Cc3cccs3)[C@H]2SC1 [CEPHALOTHIN],12.5,100,25 µM,68,<= 2,> 400,61,100,0,,,,,
CC(=O)OCC1=C(C(=O)O)N2C(=O)[C@@H](NC(=O)[C@H](C)c3ccccc3)[C@H]2SC1,400,> 800,> 400 µM,,<= 2,> 400,,,,,,,,
CC(=O)OCC1=C(C(=O)O)N2C(=O)[C@@H](NC(=O)Cc3ccc(Cl)cc3)[C@H]2SC1,100,400,100 µM,14,<= 2,> 400,,,,,,,,
CC(=O)OCC1=C(C(=O)O)N2C(=O)[C@@H](NC(=O)c3ccc([N+](=O)[O-])cc3)[C@H]2SC1,> 400,> 400,,,,,,,,,,,,
CC(=O)OCC1=C(C(=O)O)N2C(=O)[C@@H](NC(=O)c3ccc(C)cc3)[C@H]2SC1,> 400,> 400,> 400 µM,3,<= 2,> 400,,,,,,,,
CC(=O)OCC1=C(C(=O)O)N2C(=O)[C@@H](NC(=O)Cc3cccc(Oc4ccccc4)c3)[C@H]2SC1,> 800,> 800,>= 400 uM,,<= 2,> 400,,,,,,,,
CC(=O)OCC1=C(C(=O)O)N2C(=O)[C@@H](NC(=O)c3ccco3)[C@H]2SC1,> 400,> 400,> 400 µM,64,<= 2,> 400,,,,,,,,
COc1ccc(C(=O)N[C@@H]2C(=O)N3C(C(=O)O)=C(COC(C)=O)CS[C@H]23)cc1,> 800,> 800,> 400 µM,3,<= 2,> 400,,,,,,,,
CCCC(=O)N[C@@H]1C(=O)N2C(C(=O)O)=C(COC(C)=O)CS[C@H]12,100,400,200 µM,25,<= 2,> 400,,,,,,,,
CC(=O)OCC1=C(C(=O)O)N2C(=O)[C@@H](NC(=O)c3ccccc3)[C@H]2SC1,> 400,> 400,> 400 µM,26,<= 2,> 400,,,,,,,,
CC(=O)OCC1=C(C(=O)O)N2C(=O)[C@@H](NC(=O)Cc3ccc(Br)cc3)[C@H]2SC1,200,800,100 µM,9,<= 2,> 400,,,,,,,,
O=C(O)c1cn(C2CC2)c2cc(N3CCNCC3)c(F)cc2c1=O [CIPROFLOXACIN],,,,,,,,,,Toxic,Toxic,Active,,
CC(=O)OCC1=C(C(=O)O)N2C(=O)[C@@H](NC(=O)Cc3ccsc3)[C@H]2SC1,50,200,50 µM,32,<= 2,> 400,,,,,,,,
CC(=O)OCC1=C(C(=O)O)N2C(=O)[C@@H](NC(=O)Cc3ccc(C)cc3)[C@H]2SC1,100,400,100 µM,7,<= 2,> 400,,,,,,,,
CC(=O)OCC1=C(C(=O)O)N2C(=O)[C@@H](NC(=O)Cc3ccc(Oc4ccccc4)cc3)[C@H]2SC1,> 800,> 800,> 400 µM,4,<= 2,> 400,,94,0,,,,13,54
CC(=O)OCC1=C(C(=O)O)N2C(=O)[C@@H](NC(=O)Cc3cc(Br)cs3)[C@H]2SC1,50,200,50 µM,,<= 2,> 400,,,,,,,,
CC(=O)OCC1=C(C(=O)O)N2C(=O)[C@@H](NC(=O)C3CCCCC3)[C@H]2SC1,> 400,> 400,,,,,,,,,,,,
CC(=O)OCC1=C(C(=O)O)N2C(=O)[C@@H](NC(=O)Cc3ccc(-c4ccccc4)cc3)[C@H]2SC1,> 800,> 800,> 400 µM,4,<= 2,> 400,,100,0,,,,14,69
CC(=O)N[C@@H]1C(=O)N2C(C(=O)O)=C(COC(C)=O)CS[C@H]12,200,,400 µM,67,<= 2,> 400,,,,,,,,
